In ChEMBL document CHEMBL1153955, “Indolylarylsulfones bearing natural and unnatural amino acids. Discovery of potent inhibitors of HIV-1 non-nucleoside wild type and resistant mutant strains reverse transcriptase and coxsackie B4 virus” (J Med Chem, 2009):

Legend:
Feline coronavirus = test: Antiviral activity against Feline coronavirus in feline […] cells assessed as inhibition of virus-induced cytopathicity; type: functional, organism-based; settings: Alphacoronavirus 1
[1] = target: Human immunodeficiency virus type 1 reverse transcriptase (Human immunodeficiency virus 1, UniProt Q72547, K103N); test: Inhibition of HIV1 reverse transcriptase p66/p51 K103N mutant; settings: read-out: IC50
Outline: (§1)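 Substrate was 0.5 µg poly(rA)/oligo(dT) 10:1 (0.3 µM 3′-OH ends) with 10 µM [³H]dTTP, at 37 °C. Acid-precipitable radioactivity was counted on GF/C filters after TCA washes.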

[2] = target: Human immunodeficiency virus type 1 reverse transcriptase (Human immunodeficiency virus 1, UniProt Q72547, Y181I); test: Inhibition of HIV1 reverse transcriptase p66/p51 Y181I mutant; settings: read-out: IC50; outline: as §1
Influenza B virus [3] = test: Antiviral activity against influenza B virus in MDCK cells assessed as reduction of virus-induced cytopathicity by visual cytopathic effect scoring method; type: functional, organism-based
Coxsackievirus B4 [4] = test: Antiviral activity against Coxsackievirus B4 in human HeLa cells assessed as protection against virus-induced cytopathicity; type: functional, organism-based; settings: Enterovirus B
Outline: (§2)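 Confluent cell monolayers inoculated with 100 CCID₅₀ virus. After 1-2 h adsorption, residual virus removed and cultures incubated with varying compound concentrations. Cytopathicity scored once it reached completion in untreated infected controls. EC₅₀ = dose reducing virus-induced cytopathogenicity by 50%.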

[5] = tested on: Human immunodeficiency virus 2; test: Antiviral activity against HIV2 ROD in human CEM cells assessed as protection against virus-induced cytopathicity after 4 days; type: functional, organism-based; settings: Human immunodeficiency virus 2, ROD, CCRF-CEM, 96 h
Outline: (§3)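 CEM cells (~3 × 10⁵ cells/mL) infected with ~100 CCID₅₀ per mL of HIV-1 (IIIB) or HIV-2 (ROD), then seeded into wells containing compound dilutions. After 4 days at 37 °C, syncytium (giant cell) formation was examined microscopically. EC₅₀ = concentration protecting CEM cells from HIV cytopathicity by 50%.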

[6] = Cytotoxicity against MDCK cells assessed as drug level causing microscopically detectable alteration of normal cell morphology; type: cell-based, Canis lupus familiaris; settings: dog
[7] = Cytotoxicity against human HEL cells assessed as drug level causing microscopically detectable alteration of normal cell morphology after 3 days; type: cell-based
Punta Toro virus = test: Antiviral activity against Punta Toro virus in african green monkey Vero cells assessed as protection against virus-induced cytopathicity; type: functional, organism-based; outline: as §2
[8] = tested on: Mammalian orthoreovirus 1; test: Antiviral activity against Reovirus 1 in african green monkey Vero cells assessed as protection against virus-induced cytopathicity; type: functional, organism-based; settings: Mammalian orthoreovirus 1, Vero; outline: as §2
L1210 = test: Antiproliferative activity against mouse L1210 cells after 2 days; type: cell-based; settings: L1210, 48 h
Outline: (§4)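 Cells seeded at 5 × 10⁴ to 7.5 × 10⁴ cells/200 µL with or without serial compound dilutions; incubated at 37 °C for 2 days (L1210) or 3 days (Molt4/C8, CEM). Cell numbers counted with a Coulter counter. CC₅₀ = concentration reducing proliferation by 50% versus untreated controls, read from plots of cell number (% of control) against concentration. Means of at least two independent experiments.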

Sindbis virus = test: Antiviral activity against Sindbis virus in african green monkey Vero cells assessed as protection against virus-induced cytopathicity; type: functional, organism-based; outline: as §2
Felid alphaherpesvirus 1 = test: Antiviral activity against Feline herpesvirus in feline […] cells assessed as inhibition of virus-induced cytopathicity; type: functional, organism-based
Coxsackievirus B4 [9] = test: Antiviral activity against Coxsackievirus B4 in african green monkey Vero cells assessed as protection against virus-induced cytopathicity; type: functional, organism-based; settings: Enterovirus B; outline: as §2
Human alphaherpesvirus 2 = test: Antiviral activity against HSV2 G in human HEL cells assessed as protection against virus-induced cytopathicity; type: functional, organism-based; settings: Human alphaherpesvirus 2, strain G; outline: as §2
CCRF-CEM = test: Antiproliferative activity against human CEM cells after 3 days; type: cell-based; settings: 72 h; outline: as §4
[10] = tested on: Vesicular stomatitis virus; test: Antiviral activity against VSV in human HEL cells assessed as protection against virus-induced cytopathicity; type: functional, organism-based
[11] = Cytotoxicity against MDCK cells by MTS assay; type: cell-based, Canis lupus familiaris; settings: dog
[12] = target: Human immunodeficiency virus type 1 reverse transcriptase (Human immunodeficiency virus 1, UniProt Q72547, L100I); test: Inhibition of HIV1 reverse transcriptase p66/p51 L100I mutant; settings: read-out: IC50; outline: as §1
Influenza A virus [13] = test: Antiviral activity against influenza H1N1 virus in MDCK cells assessed as reduction of virus-induced cytopathicity by MTS method; type: functional, organism-based; settings: Influenza A virus, H1N1, MDCK
Human alphaherpesvirus 1 [14] = test: Antiviral activity against thymidine kinase deficient and acyclovir resistant HSV1 KOS in human HEL cells assessed as protection against virus-induced cytopathicity; type: functional, organism-based; settings: Human alphaherpesvirus 1, KOS
[15] = tested on: Vesicular stomatitis virus; test: Antiviral activity against VSV in human HeLa cells assessed as protection against virus-induced cytopathicity; type: functional, organism-based
Influenza B virus [16] = test: Antiviral activity against influenza B virus in MDCK cells assessed as reduction of virus-induced cytopathicity by MTS method; type: functional, organism-based
[17] = Cytotoxicity against human HeLa cells assessed as drug level causing microscopically detectable alteration of normal cell morphology after 3 days; type: cell-based
Outline: (§5)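 Serial compound dilutions added to confluent HeLa or Vero monolayers. MCC = minimum concentration causing microscopically detectable alteration of cell morphology after 3 days of incubation.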

Human alphaherpesvirus 1 [18] = test: Antiviral activity against HSV1 KOS in human HEL cells assessed as protection against virus-induced cytopathicity; type: functional, organism-based; settings: Human alphaherpesvirus 1, KOS
Influenza A virus H3N2 [19] = test: Antiviral activity against influenza H3N2 virus in MDCK cells assessed as reduction of virus-induced cytopathicity by MTS method; type: functional, organism-based
Human respirovirus 3 = test: Antiviral activity against Parainfluenza virus type 3 in african green monkey Vero cells assessed as protection against virus-induced cytopathicity; type: functional, organism-based; settings: Human respirovirus 3, Vero; outline: as §2
[20] = target: Human immunodeficiency virus type 1 reverse transcriptase (Human immunodeficiency virus 1, UniProt Q72547); test: Inhibition of HIV1 reverse transcriptase p66/p51; settings: read-out: IC50
Influenza A virus [21] = test: Antiviral activity against influenza H1N1 virus in MDCK cells assessed as reduction of virus-induced cytopathicity by visual cytopathic effect scoring method; type: functional, organism-based
Vaccinia virus = test: Antiviral activity against Vaccinia virus Lederle in human HEL cells assessed as protection against virus-induced cytopathicity; type: functional, organism-based; settings: Orthopoxvirus vaccinia
[22] = tested on: Human immunodeficiency virus 1; test: Antiviral activity against HIV1 3B in human CEM cells assessed as protection against virus-induced cytopathicity after 4 days; type: functional, organism-based; settings: Human immunodeficiency virus 1, 3B, CCRF-CEM, 96 h; outline: as §3
[23] = Cytotoxicity against feline CRFK cells by MTS assay; type: cell-based, Felis catus; settings: cat
Influenza A virus H3N2 [24] = test: Antiviral activity against influenza H3N2 virus in MDCK cells assessed as reduction of virus-induced cytopathicity by visual cytopathic effect scoring method; type: functional, organism-based
[25] = Cytotoxicity against african green monkey Vero cells assessed as drug level causing microscopically detectable alteration of normal cell morphology after 3 days; type: cell-based; settings: chlorocebus sabaeus; outline: as §5
[26] = tested on: Respiratory syncytial virus; test: Antiviral activity against RSV Long in human HeLa cells assessed as protection against virus-induced cytopathicity; type: functional, organism-based; outline: as §2
[27] = Antiproliferative activity against human Molt4/C8 cells after 3 days; type: cell-based; settings: MOLT-4, 72 h; outline: as §4

Row | SMILES | EC50 (Feline coronavirus) [µM] | IC50 [1] [µM] | IC50 [2] [µM] | EC50 (Influenza B virus [3]) [µM] | EC50 (Coxsackievirus B4 [4]) [µM] | EC50 [5] [µM] | MCC [6] [µM] | MCC at 72 h [7] [µM] | EC50 (Punta Toro virus) [µM] | EC50 [8] [µM] | IC50 (L1210) [µM] | EC50 (Sindbis virus) [µM] | EC50 (Felid alphaherpesvirus 1) [µM] | EC50 (Coxsackievirus B4 [9]) [µM] | EC50 (Human alphaherpesvirus 2) [µM] | IC50 (CCRF-CEM) [µM] | EC50 [10] [µM] | CC50 [11] [µM] | IC50 [12] [µM] | EC50 (Influenza A virus [13]) [µM] | further results
1 | Cc1cc(C)cc(S(=O)(=O)c2c(C(=O)NC(C)C(N)=O)[nH]c3ccc(Br)cc23)c1 (centres undefined) | > 4 | 0.509 | 1.81 | > 800 | 2 | > 10 | 4 | 20 | > 4 | > 4 | 10 | > 4 | > 4 | > 4 | > 4 | 10 | > 4 | 1.7 | 0.041 | > 800 | EC50 (Human alphaherpesvirus 1 [14]): > 4 µM; EC50 [15]: > 4 µM; EC50 (Influenza B virus [16]): > 800 µM; MCC at 72 h [17]: 20 µM; EC50 (Human alphaherpesvirus 1 [18]): > 4 µM; EC50 (Influenza A virus H3N2 [19]): > 800 µM; EC50 (Human respirovirus 3): > 4 µM; IC50 [20]: 0.016 µM; EC50 (Influenza A virus [21]): > 800 µM; EC50 (Vaccinia virus): > 4 µM; EC50 [22]: 0.0019 µM; CC50 [23]: 9.2 µM; EC50 (Influenza A virus H3N2 [24]): > 800 µM; MCC at 72 h [25]: 20 µM; EC50 [26]: 4 µM; IC50 [27]: 8.7 µM
2 | Cc1cc(C)cc(S(=O)(=O)c2c(C(=O)NCC(N)=O)[nH]c3ccc([N+](=O)[O-])cc23)c1 | > 100 | 0.417 | 2.91 | > 20 | > 100 | > 50 | 100 | 100 | > 100 | > 100 | > 500 | > 100 | > 100 | > 100 | > 20 | ≥ 500 | > 20 | > 100 | 0.206 | > 20 | EC50 (Human alphaherpesvirus 1 [14]): > 20 µM; EC50 [15]: > 100 µM; EC50 (Influenza B virus [16]): > 20 µM; MCC at 72 h [17]: > 100 µM; EC50 (Human alphaherpesvirus 1 [18]): > 20 µM; EC50 (Influenza A virus H3N2 [19]): > 20 µM; EC50 (Human respirovirus 3): > 100 µM; IC50 [20]: 0.034 µM; EC50 (Influenza A virus [21]): > 20 µM; EC50 (Vaccinia virus): > 20 µM; EC50 [22]: 0.0024 µM; CC50 [23]: > 100 µM; EC50 (Influenza A virus H3N2 [24]): > 20 µM; MCC at 72 h [25]: > 100 µM; EC50 [26]: > 100 µM; IC50 [27]: > 500 µM
3 | Cc1cc(C)cc(S(=O)(=O)c2c(C(=O)NCC(N)=O)[nH]c3ccc(Cl)c(F)c23)c1 | > 20 | 1.04 | 2.46 | > 4 | 9 | > 10 | 20 | 100 | > 20 | > 20 | 53 | > 20 | > 20 | > 20 | > 20 | 31 | > 20 | 7.6 | 0.319 | > 4 | EC50 (Human alphaherpesvirus 1 [14]): > 20 µM; EC50 [15]: > 20 µM; EC50 (Influenza B virus [16]): > 4 µM; MCC at 72 h [17]: 100 µM; EC50 (Human alphaherpesvirus 1 [18]): > 20 µM; EC50 (Influenza A virus H3N2 [19]): > 4 µM; EC50 (Human respirovirus 3): > 20 µM; IC50 [20]: 0.025 µM; EC50 (Influenza A virus [21]): > 4 µM; EC50 (Vaccinia virus): > 20 µM; EC50 [22]: 0.0031 µM; CC50 [23]: 71 µM; EC50 (Influenza A virus H3N2 [24]): > 4 µM; MCC at 72 h [25]: > 100 µM; EC50 [26]: 16 µM; IC50 [27]: 34 µM
4 | Cc1cc(C)cc(S(=O)(=O)c2c(C(=O)NCC(N)=O)[nH]c3ccc(Br)cc23)c1 | > 20 | 0.782 | 2.21 | > 4 | 4 | 43 | 20 | 100 | > 20 | > 20 | 40 | > 20 | > 20 | > 20 | > 20 | 31 | > 20 | 9.8 | 0.199 | > 4 | EC50 (Human alphaherpesvirus 1 [14]): > 20 µM; EC50 [15]: > 20 µM; EC50 (Influenza B virus [16]): > 4 µM; MCC at 72 h [17]: 100 µM; EC50 (Human alphaherpesvirus 1 [18]): > 20 µM; EC50 (Influenza A virus H3N2 [19]): > 4 µM; EC50 (Human respirovirus 3): > 20 µM; IC50 [20]: 0.026 µM; EC50 (Influenza A virus [21]): > 4 µM; EC50 (Vaccinia virus): > 20 µM; EC50 [22]: 0.0026 µM; CC50 [23]: 53 µM; EC50 (Influenza A virus H3N2 [24]): > 4 µM; MCC at 72 h [25]: 100 µM; EC50 [26]: 20 µM; IC50 [27]: 17 µM
